MPTP inh: mitochondrial permeability transition pore inhibitors, primary screen, biochemical, isolated mouse mitochondria, absorbance. Ca2+ swelling absorbance, 30 min. inhibition, % at 10 µM. 360,000 tested, 1.4% active. AID 602449, 2012;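 active = inhibition of 50% or more, scaled per plate between neutral and stimulator controls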
MIN6 prolif: inducers of MIN6 beta-cell proliferation, primary screen, ATP luminescence, uHTS | 330,000 tested, 0.29% active | proliferation, % at 10 µM | MIN6 cells proliferation, ATPlite luminescence, 48 h; cells starved in 0.2% serum; 100% = growth in 10% serum;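 active = compounds whose signal lies at least 3.5 SD above the mean of all wells on their plate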
hiPSC survival: enhancers of single-cell hiPSC survival, primary screen, ATPlite luminescence | survival enhancement, % at 20 µM | 360,000 tested, 0.044% active | 100% = ROCK inhibitor wells, 0% = DMSO | AID 602274, 2012; in the data active = survival enhancement above about 18%;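 note: cells exposed to compounds for 16 hours before the ATP read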
UBC13 inh: UBC13 polyubiquitin chain formation inhibitors, primary screen, biochemical, TR-FRET, uHTS | Ubiquitin-conjugating enzyme E2 N (Homo sapiens), P61088 | inhibition, % at 20 µM | 330,000 tested, 0.47% active | AID 485273, 2010; in the data active = inhibition above about 45%, passing the limit was not always enough
Target sequence (P61088 whole entry, looked up): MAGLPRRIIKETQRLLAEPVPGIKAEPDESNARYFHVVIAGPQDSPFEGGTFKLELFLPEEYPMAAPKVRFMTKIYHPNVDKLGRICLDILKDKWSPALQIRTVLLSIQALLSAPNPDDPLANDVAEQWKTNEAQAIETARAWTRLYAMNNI
Apaf1 inhib: inhibitors of human Apaf-1 apoptosome, primary screen, biochemical, DEVD-Rh110 fluorescence, uHTS; Apoptotic protease-activating factor 1 (Homo sapiens), O14727; reconstituted apoptosome caspase-3 activity; inhibition, % at 20 µM; 330,000 tested, 0.71% active; AID 489030, 2010; active = inhibition of at least 40% at 20 µM
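detection = Rh110 fluorescence intensity | test system = biochemical Apaf-1 apoptosome reconstitution | also added = cytochrome c and DEVD-Rh110 substrate | schedule = 30 min plus 50 min, RT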
Granule exo inh: LAMP-1 surface exposure blockers, TALL-104 cells – cell-based, flow cytometry, MLPCN library, primary screen | TALL-104 LAMP-1 surface exposure; cells stimulated with thapsigargin and PMA | inhibition, % at 10 µM | 360,000 tested, 0.66% active;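 active = inhibition above about 55%, limit read from the data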
MPTP counter: fluorescence retest of MPTP screen hits in isolated mitochondria, single concentration; inhibition, % at 10 µM; AID 624504, 2012; 5,000 tested, 78% active; membrane potential, Rhodamine 123 fluorescence; shares compounds with MPTP inh; in the data active = inhibition above about 22%
MPTP swell DR: mitochondrial permeability transition pore inhibitors, dose response, biochemical, absorbance, uHTS hits; shares compounds with MPTP inh; isolated mitochondria swelling; IC50, µM; 780 tested, 58% active; AID 651561, 2012; in the data active = IC50 below about 20 µM
MPTP counter DR: fluorescent counter-screen in isolated mitochondria, dose response, counter-screen for MPTP inhibitor project, biochemical, fluorescence, uHTS hits. shares compounds with MPTP inh. isolated mitochondria counterscreen, fluorescence read-out. IC50, µM. 780 tested, 49% active. AID 651564, 2012; in the data active = IC50 below about 80 µM
Large screens that a line does not name were inactive (follow-up assays come after a bar, where shown). A selection: hits, their analogues and other compounds. The true share with any hit is near 3%.

Oc1c(Br)cc(Br)cc1CNc1cnc2ccccc2c1	none
O=C(Nc1nnc(C2CC2)s1)c1cncc(Br)c1	none
O=C(Nc1ccc(F)cc1)C(c1cccc(F)c1)N1CCN(C(=O)c2ccco2)CC1 (stereo not drawn)	none (no result: MIN6 prolif, hiPSC survival, UBC13 inh, Apaf1 inhib)
O=C(Nc1ccc([N+](=O)[O-])cc1)Nc1ccc(Cl)cc1F	MPTP inh 99.8 | MPTP counter 100.8
CCOC(=O)C1(Cc2cccc(OC)c2)CCN(Cc2ccccc2)CC1	none
Cc1ccc(NC(=O)Nc2nnc(CSCCOc3ccc(Cl)cc3)s2)cc1	MPTP inh 60.3 | MPTP counter inactive | MPTP swell DR inactive | MPTP counter DR <2.5
CC12CCC(=O)C=C1CCC1C2CCC2(C)C(c3csc(N)n3)CCC12 (stereo not drawn)	MPTP inh 87 (no result: MIN6 prolif, UBC13 inh, Apaf1 inhib) | MPTP counter 92
O=C(N/N=C/c1ccccc1)c1[nH]c2ccc(Br)cc2c1-c1ccccc1	MPTP inh 86.3 | MPTP counter 90.2
CCOc1cc(CNCCO)cc(Br)c1OCc1ccccc1	MPTP inh 89 | MPTP counter inactive | MPTP swell DR 5.5 | MPTP counter DR 19
Cc1ccc(C(=O)N2CCN(S(=O)(=O)c3ccc(C(C)C)cc3)CC2)s1	none
Cc1ccc(NC(=O)c2ccccc2SCC(=O)N2CCCC2)cc1S(=O)(=O)N(C)C	none
Clc1ccc(NNc2ccnc3cc(Cl)ccc23)cc1	none
c1cncc(-c2nc(NCc3cccs3)c3ccccc3n2)c1	none
O=C(Nc1cccc([N+](=O)[O-])c1)c1ccc(CSc2ccccc2)cc1	MPTP inh 78 | MPTP counter 86
CC(C)CC(=O)NC(c1ccccc1Cl)c1c(O)ccc2ccccc12 (stereo not drawn)	MPTP inh 76.3 | MPTP counter 85.5
Fc1ccc(COc2ccc(Br)cc2CNCc2ccncc2)cc1	none
Cc1ccc2nc(/C(C#N)=C\c3cc(O)ccc3[N+](=O)[O-])[nH]c2c1	none
Cc1cc(/C=C2/SC(=S)N(c3cccc(C(F)(F)F)c3)C2=O)c(C)n1-c1cccnc1	MPTP inh 104.7 | MPTP counter 86.8
CCc1cc(CNC(=O)c2ccc(OC3CCN(CCc4ccccc4)CC3)cc2)on1	none
CCCCCCCC[n+]1cccc(C(=O)N(CC)CC)c1	none
Cc1cc([N+](=O)[O-])ccc1NC(=O)/C=C/c1cccs1	MPTP inh 82.9 | MPTP counter 31.0
CC(C)N=c1scc(-c2ccco2)n1/N=C/c1ccc(O)c(O)c1	MPTP inh 63.2 | MPTP counter 41.5
CC1=CC(C)(C)N2C(=O)C3(N=C(N)NC(Nc4ccccc4)=N3)c3cc(C)cc1c32 (stereo not drawn)	MPTP inh 88 | MPTP counter inactive | MPTP swell DR 9.3 | MPTP counter DR inactive
S=C(NNc1ccnc2cc(Cl)ccc12)Nc1ccccc1Cl	MPTP inh 98.3 | MPTP counter 77.4
O=C(Nc1ccc(Cl)cc1)Nc1cc([N+](=O)[O-])ccc1F	MPTP inh 93.0 | MPTP counter 93.0
Cc1ccc([N+](=O)[O-])cc1S(=O)(=O)NCC1COc2ccccc2O1 (stereo not drawn)	none
CCOc1cc(CNCc2ccncc2)cc(Br)c1OCc1ccc(F)cc1	MPTP inh 98 | MPTP counter inactive | MPTP swell DR 8.4 | MPTP counter DR 26
Cc1cc(NNC(=O)c2cccc(C(F)(F)F)c2)nc2c1c(C)nn2C	MPTP inh 86 | MPTP counter 41
CC(C)N1CCC1(C)C(=O)Nc1cccc2ccccc12 (stereo not drawn)	none (no result: MIN6 prolif, UBC13 inh, Apaf1 inhib)
Cc1ccc2[nH]c(CNC(=O)c3ccccc3F)cc2c1	none
CC(Cc1cccs1)NC(=O)c1cccs1 (stereo not drawn)	none
O=C(NN1C(=O)NC2(CCCCC2)C1=O)c1ccc(Cl)s1	none
S=C(Nc1ccccc1)Nc1ccc(Cl)cc1Cl	MPTP inh 60.7 | MPTP counter 79.3
Cc1ccc(S(=O)(=O)c2cc3ccc(O)cc3oc2=O)cc1C	none
O=C(CNc1cc(S(=O)(=O)N2CCCC2)ccc1OCC(F)(F)F)Nc1cccc(C(F)(F)F)c1	MPTP inh 51.3 | MPTP counter 48.4
CC1(C)Cc2c(sc(NC(=O)C(=O)N3CCN(CCO)CC3)c2C(N)=O)CO1	none
O=C(NCCSCc1ccco1)Nc1cc(Cl)cc(Cl)c1	MPTP inh 86.5 | MPTP counter 90.2
O=C(Nc1cccc(Cl)c1)Nc1nnc(CC2=CCCCC2)s1	MPTP inh 88.6 | MPTP counter 43.6
Oc1ccc(Cl)cc1C1=NNC(c2cccs2)C1 (stereo not drawn)	none
CCOC(=O)c1sc(NC(=O)c2cc(-c3ccccc3C)nc3ccccc23)c(C#N)c1C	MPTP inh 111.6 | MPTP counter 87.2
CCOC(=O)c1c(-c2ccccc2)csc1NC(=O)CSc1nc(N)cc(N)n1	MPTP inh 80.0 | MPTP counter 42.7
O=C(Nc1cccc(F)c1)Nc1nnc([C@@H]2O[C@H](CO)[C@@H](O)[C@H]2O)s1	none (no result: MIN6 prolif, UBC13 inh, Apaf1 inhib)
CCOC(=O)c1c(NC(=O)Cc2ccccc2)sc2c1CC(C)(C)NC2(C)C	MPTP inh 71 | MPTP counter inactive | MPTP swell DR inactive | MPTP counter DR inactive
CC(Cc1cccs1)NC(=S)Nc1ccc(F)cc1 (stereo not drawn)	MPTP inh 50.4 | MPTP counter 73.4
COc1cc(/C=C2/C(=O)N(c3ccc(C)c(C)c3)N=C2C)cc([N+](=O)[O-])c1O	none
O=C(Nc1ccc(Br)cc1)NC1CCCCCCC1	MPTP inh 88 | MPTP counter 96
O=C(Nc1ccc(Cl)c(Cl)c1)Nc1ccccc1NS(=O)(=O)c1cccs1	MPTP inh 87 | MPTP counter 92
Fc1ccc(-n2cc(CNCCc3ccccn3)c(-c3ccccc3Cl)n2)cc1	MPTP inh 72.2 | MPTP counter inactive | MPTP swell DR 9.84 | MPTP counter DR 47.7
CC1(C)CC(N=Cc2c(O)n(Cc3ccc4c(c3)OCO4)c(=O)c3ccccc23)CC(C)(C)N1	MPTP inh 52.7 | MPTP counter inactive | MPTP swell DR 4.9 | MPTP counter DR inactive
CCOc1ccc2oc(C(=O)N3CCN(c4ccccc4OCC)CC3)c(C)c2c1	none

Screens deposited in PubChem by several laboratories.
